# Laboratory results reported in ChEMBL document CHEMBL1151962, “Identification of N,1,4,4-tetramethyl-8-{[4-(4-methylpiperazin-1-yl)phenyl]amino}-4,5-dihydro-1H-pyrazolo[4,3-h]quinazoline-3-carboxamide (PHA-848125), a potent, orally available cyclin dependent kinase inhibitor” (J Med Chem, 2009).
# Key:
# [1] = Half life in fasted nu/nu mouse at 10 mg/kg, po by LC/MS/MS analysis; format: ADME, organism-based; design: dose 10 mg/kg, route oral; settings: in vivo
# Method in brief: (§1)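 Overnight-fasted male Nu/Nu mice received a single 10 mg/kg dose iv or orally, in 5% dextrose vehicle, given as the hydrochloride salt. Three mice per route. Saphenous vein blood was drawn predose and at 0.083 (iv) or 0.25 (po), 0.5, 1, 6 and 24 h. Samples were spun at 10000g for 3 min at 4 °C, and plasma was stored at -80 °C until analysis.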
# [2] = Oral bioavailability in fasted nu/nu mouse at 10 mg/kg by LC/MS/MS analysis; format: ADME, organism-based; settings: in vivo; method in brief: as §1
# Mus musculus = test: Hepatic blood flow in fasted nu/nu mouse at 10 mg/kg, iv by LC/MS/MS analysis; format: ADME, organism-based, Liver; design: dose 10 mg/kg, route intravenous; settings: in vivo
# [3] = Cmax in fasted nu/nu mouse at 10 mg/kg, po by LC/MS/MS analysis; format: ADME, organism-based; design: dose 10 mg/kg, route oral; settings: in vivo; method in brief: as §1
# [4] = AUC in fasted nu/nu mouse at 10 mg/kg, po LC/MS/MS analysis; format: ADME, organism-based; design: dose 10 mg/kg, route oral; settings: plasma; method in brief: as §1
# [5] = Clearance in fasted nu/nu mouse at 10 mg/kg, iv by LC/MS/MS analysis; format: ADME, organism-based; design: dose 10 mg/kg, route intravenous; settings: in vivo; method in brief: as §1
# [6] = Half life in fasted nu/nu mouse at 10 mg/kg, iv by LC/MS/MS analysis; format: ADME, organism-based; design: dose 10 mg/kg, route intravenous; settings: in vivo; method in brief: as §1
# [7] = Solubility in 5% dextrose; format: physicochemical
# Cytochrome P450 3A4 = Cytochrome P450 3A4 (Homo sapiens, UniProt P08684); test: Inhibition of human CYP3A4 assessed as compound remaining by LC/MS/MS analysis; format: ADME; design: concentration or dose not given beside the values
# Chain of Cytochrome P450 3A4 (P08684 whole entry): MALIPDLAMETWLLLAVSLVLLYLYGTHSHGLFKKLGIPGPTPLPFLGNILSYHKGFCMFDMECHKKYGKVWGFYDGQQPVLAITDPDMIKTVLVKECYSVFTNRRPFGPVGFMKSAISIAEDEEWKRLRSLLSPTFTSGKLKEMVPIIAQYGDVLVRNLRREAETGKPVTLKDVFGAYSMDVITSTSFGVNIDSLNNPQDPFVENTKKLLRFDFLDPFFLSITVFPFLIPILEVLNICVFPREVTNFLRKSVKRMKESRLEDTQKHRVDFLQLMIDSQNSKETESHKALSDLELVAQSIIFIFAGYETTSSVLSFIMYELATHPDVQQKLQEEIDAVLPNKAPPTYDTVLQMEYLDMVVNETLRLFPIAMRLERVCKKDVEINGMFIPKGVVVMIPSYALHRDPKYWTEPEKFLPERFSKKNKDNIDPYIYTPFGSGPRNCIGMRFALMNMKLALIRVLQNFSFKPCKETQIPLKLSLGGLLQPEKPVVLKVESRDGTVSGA
# [8] = Volume of distribution at steady state in fasted nu/nu mouse at 10 mg/kg, iv by LC/MS/MS analysis; format: ADME, organism-based; design: dose 10 mg/kg, route intravenous; settings: in vivo, read-out: Vdss; method in brief: as §1
# Homo sapiens = organism: Homo sapiens; test: Protein binding in human plasma; settings: read-out: PPB (converted)
fraction unbound (Homo sapiens),Structure (SMILES),half-life [1] [h],bioavailability [2] [%],Activity (Mus musculus) [%],Cmax [3] [nM],AUC [4] [µM·h],clearance [5] [mL/min/kg],half-life [6] [h],solubility [7] [µg/mL],Activity (Cytochrome P450 3A4) [%],Vd [8] [L/kg]
–,CNC(=O)c1nn(C)c2c1C(C)(C)Cc1cnc(Nc3ccc(N4CCN(C)CC4)cc3)nc1-2.Cl,2.9,85,36,2350,8.29,31.2,2.6,10000,85,4.82
0.05,CNC(=O)c1nn(C)c2c1C(C)(C)Cc1cnc(Nc3ccc(CN(C)C)cc3)nc1-2.Cl,3.4,28,–,570,1.97,53.3,1.4,10000,77,4.04
